T cruzi growth-1 = T. cruzi proliferation inhibition; T. cruzi beta-gal in NIH3T3, GalScreen luminescence, 90 h; hit rate 5.9% among 77,000; inhibition, % at 8.34 µM; AID 624255;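 active means mean inhibition above about 93%, with at least 55% of replicates each passing it, limit read from the data, passing the limit was not always enough; inconclusive means only one of those two conditions holds; inactive means neither condition holds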
GASC1 inh = inhibitors of human demethylase GASC-1 KDM4C. GST-KDM4C 2-372, H3K9me3 peptide, LANCE TR-FRET. Q9H3R0. hit rate 0.15% among 96,000. AID 720574. inhibition, % at 12.5 µM;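 active means mean replicate inhibition above about 25%, with at least 55% of replicates also reaching it, limit read from the data, passing the limit was not always enough; inconclusive means only one of those two conditions met; inactive means neither condition met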
Target sequence (Q9H3R0 2-372 limits assumed): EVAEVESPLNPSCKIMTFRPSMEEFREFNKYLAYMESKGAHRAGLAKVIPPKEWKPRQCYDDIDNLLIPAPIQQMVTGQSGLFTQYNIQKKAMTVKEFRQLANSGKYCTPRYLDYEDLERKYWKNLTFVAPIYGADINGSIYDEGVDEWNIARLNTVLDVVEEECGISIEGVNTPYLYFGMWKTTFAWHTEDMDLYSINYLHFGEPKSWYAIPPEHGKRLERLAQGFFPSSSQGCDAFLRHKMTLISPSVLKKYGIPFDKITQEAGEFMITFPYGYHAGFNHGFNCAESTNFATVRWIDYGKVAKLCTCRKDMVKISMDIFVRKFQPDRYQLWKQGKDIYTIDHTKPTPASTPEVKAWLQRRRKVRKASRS
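Material: N-terminal GST-fused human GASC-1 (KDM4C) fragment, residues 2-372. Input: 10 nM enzyme. Incubation: enzyme reaction 30 min, then detection 60 min, both room temperature. Doses: one test concentration per compound. Read-out basis: inhibition from TR-FRET ratio decrease. Detection: LANCE TR-FRET, excitation 340 nm, emissions 618 and 671 nm.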
IDH1 R132H inh = IDH1 R132H (human) inhibition. IDH1 R132H reductase, diaphorase/resazurin fluorescence, 60 min. inhibition, % at 10 µM. O75874. hit rate 0.18% among 70,000; in the data active means inhibition above about 34%; inconclusive means no clear call, values can overlap the other calls; inactive means below about 11%
Target sequence (O75874 whole entry R132H): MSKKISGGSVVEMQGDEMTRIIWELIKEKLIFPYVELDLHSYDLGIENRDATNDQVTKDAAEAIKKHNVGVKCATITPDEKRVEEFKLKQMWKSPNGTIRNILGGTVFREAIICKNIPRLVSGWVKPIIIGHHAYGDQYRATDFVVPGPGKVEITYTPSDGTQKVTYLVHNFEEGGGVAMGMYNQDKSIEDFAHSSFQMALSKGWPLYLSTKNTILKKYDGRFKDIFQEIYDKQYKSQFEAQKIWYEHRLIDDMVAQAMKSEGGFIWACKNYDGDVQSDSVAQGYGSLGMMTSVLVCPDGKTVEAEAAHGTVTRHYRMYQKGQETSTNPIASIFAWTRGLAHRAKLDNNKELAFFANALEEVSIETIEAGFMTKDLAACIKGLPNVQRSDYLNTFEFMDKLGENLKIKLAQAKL
Pf Dd2 growth = blocks growth of Plasmodium falciparum Dd2 parasites; activity change, % at 10 µM; hit rate 2.3% among 94,000; P. falciparum Dd2 growth, SYBR Green, 72 h; active compounds read low; AID 1159554; in the data active means activity change below about -80%; inconclusive means no clear call, values can overlap the other calls
T cruzi growth-2 = inhibitors of T. cruzi proliferation. T. cruzi beta-gal in NIH3T3, GalScreen luminescence, 90 h. shares compounds with T cruzi growth-1. AID 651739. inhibition, % at 8.35 µM. hit rate 72% among 5,600;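 active means mean replicate inhibition above about 95% and at least 55% of replicates individually reaching it, limit read from the data; inconclusive means only one of the two criteria is met; inactive means neither criterion is met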
T cruzi growth-3 = blocks T. cruzi growth in NIH3T3 host cells; hit rate 21% among 5,600; shares compounds with T cruzi growth-1; AID 651740; T. cruzi beta-gal in NIH3T3, GalScreen luminescence, 90 h; inhibition, % at 2.09 µM;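 active means mean inhibition above about 95%, with at least 55% of replicates also reaching it, limit read from the data; inconclusive means meets just one of the two conditions; inactive means meets neither condition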
3T3 cytotox = kills mouse NIH/3T3 fibroblasts; NIH/3T3 viability, CellTiter-Glo ATP luminescence, 90 h; hit rate 14% among 5,600; shares compounds with T cruzi growth-1; AID 651742; cytotoxicity (signal decrease), % at 8.35 µM;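 active means mean signal decrease across replicates above about 35% based on untreated-well scatter, with enough replicates individually passing, limit read from the data; inconclusive means no rule stated though some were filed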
NIH3T3 tox 2 = cytotoxicity in mouse NIH/3T3 fibroblasts | shares compounds with T cruzi growth-1 | NIH/3T3 viability, CellTiter-Glo ATP luminescence, 90 h | inhibition, % at 24.9 µM | hit rate 56% among 5,600;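 active means mean loss of cell viability signal at or above a set limit, and enough replicates individually reaching it; inconclusive means meets only the mean limit or only the replicate share; inactive means meets neither condition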
Of the large screens only hits and unclear results are named; the others gave an inactive call (follow-up assays come after a bar, where shown). Sampled rows, rich in hits. Any-hit rate of the full collection: about 5.9%.

COc1ccc(S(=O)(=O)Nc2ccc3c(c2)C(=O)N([C@H](C)CO)C[C@@H](C)[C@@H](CN(C)S(=O)(=O)c2ccc(Cl)cc2)OCCCC[C@H](C)O3)cc1	T cruzi growth-1 99.5 | T cruzi growth-2 101.8 | T cruzi growth-3 inconclusive | 3T3 cytotox inactive | NIH3T3 tox 2 inactive
CC(C)CC#Cc1ccc2c(c1)O[C@@H](CN(C)C(=O)C1CCC1)[C@@H](C)CN([C@H](C)CO)S2(=O)=O	none
CCCC#Cc1ccc2c(c1)O[C@@H](CN(C)C(=O)CC1CC1)[C@H](C)CN([C@@H](C)CO)S2(=O)=O	T cruzi growth-1 inconclusive | T cruzi growth-2 106.1 | T cruzi growth-3 inactive | 3T3 cytotox inactive | NIH3T3 tox 2 49.3
COc1ccc(NC(=O)Nc2cccc3c2O[C@@H](CN(C)Cc2ccc(Cl)c(Cl)c2)[C@H](C)CN([C@@H](C)CO)C3=O)cc1	T cruzi growth-1 116.4 | T cruzi growth-2 99.2 | T cruzi growth-3 102.0 | 3T3 cytotox inactive | NIH3T3 tox 2 53.0
C[C@@H]1CN([C@H](C)CO)S(=O)(=O)c2ccc(C#CCN(C)C)cc2O[C@H]1CN(C)C(=O)C1CC1	T cruzi growth-1 89 (no result: IDH1 R132H inh) | T cruzi growth-2 inconclusive | T cruzi growth-3 inactive | 3T3 cytotox inactive | NIH3T3 tox 2 inactive
N#C[C@H]1[C@@H](c2ccc(C#Cc3ccccc3F)cc2)[C@@H](CO)N1C(=O)C1CC1	T cruzi growth-1 103.0 | T cruzi growth-2 104.5 | T cruzi growth-3 104.3 | 3T3 cytotox inactive | NIH3T3 tox 2 30.0
O=C(O)C1C2CCC(O2)C1C(=O)Nc1ccc(S(=O)(=O)N2CCc3ccccc32)cc1 (stereo not given)	none (no result: T cruzi growth-1, GASC1 inh, Pf Dd2 growth)
C[C@H](CO)N1C[C@H](C)[C@@H](CN(C)C(=O)c2ccccc2)Oc2cc(/C=C/c3ccccc3)ccc2S1(=O)=O	T cruzi growth-1 inconclusive (no result: GASC1 inh) | T cruzi growth-2 103.9 | T cruzi growth-3 inactive | 3T3 cytotox inactive | NIH3T3 tox 2 42.6
COc1ccc2nc(/N=C(/N)NC(=O)N3c4ccccc4Sc4ccccc43)nc(C)c2c1	none (no result: T cruzi growth-1, GASC1 inh, Pf Dd2 growth)
COc1ccc(S(=O)(=O)Nc2ccc3c(c2)C(=O)N([C@@H](C)CO)C[C@@H](C)[C@H](CN(C)S(=O)(=O)c2ccc(Cl)cc2)OCCCC[C@@H](C)O3)cc1	T cruzi growth-1 inconclusive | T cruzi growth-2 105 | T cruzi growth-3 104 | 3T3 cytotox inactive | NIH3T3 tox 2 33
N#C[C@@H]1[C@H](c2ccc(C#Cc3ccc(F)cc3)cc2)[C@@H](CO)N1C(=O)C1CCCC1	none (no result: IDH1 R132H inh)
C[C@@H]1CN([C@H](C)CO)S(=O)(=O)c2ccc(C#CC(C)(C)O)cc2O[C@H]1CN(C)C(=O)C1CC1	T cruzi growth-1 105 (no result: IDH1 R132H inh) | T cruzi growth-2 inactive | T cruzi growth-3 inactive | 3T3 cytotox inactive | NIH3T3 tox 2 42
C[C@H](CO)N1C[C@H](C)[C@H](CN(C)C(=O)C2CCCCC2)Oc2cc(-c3ccc(F)cc3)ccc2S1(=O)=O	T cruzi growth-1 119 | T cruzi growth-2 110 | T cruzi growth-3 inactive | 3T3 cytotox inconclusive | NIH3T3 tox 2 100
C[C@H]1CN([C@@H](C)CO)C(=O)Cc2cc(NC(=O)Nc3cccc4ccccc34)ccc2O[C@@H]1CN(C)Cc1ccc(-c2ccccc2)cc1	T cruzi growth-1 102 | T cruzi growth-2 109 | T cruzi growth-3 107 | 3T3 cytotox inactive | NIH3T3 tox 2 inactive
CC1C=NC(S(=O)(=O)N2CC[C@@H]3[C@@H](CO)N(C)c4ccc(-c5cccc(F)c5)cc4[C@@H]32)=N1 (stereo not given in full)	T cruzi growth-1 103 (no result: IDH1 R132H inh) | T cruzi growth-2 104 | T cruzi growth-3 inactive | 3T3 cytotox inactive | NIH3T3 tox 2 inactive
Cc1ccc(S(=O)(=O)Nc2cccc3c2O[C@@H](CN(C)Cc2ccc(C(=O)Nc4ccccc4N)cc2)[C@H](C)CN([C@@H](C)CO)C3=O)cc1	none (no result: T cruzi growth-1, IDH1 R132H inh)
Cc1ccc(-n2nc3cc(C)c(NC(=O)COc4cccc(C)c4)cc3n2)cc1	none (no result: T cruzi growth-1, GASC1 inh, Pf Dd2 growth)
CCC(=O)N(C)C[C@H]1Oc2cc(C#CCC3CCCC3)ccc2S(=O)(=O)N([C@@H](C)CO)C[C@H]1C	T cruzi growth-1 119 | T cruzi growth-2 98 | T cruzi growth-3 inactive | 3T3 cytotox inactive | NIH3T3 tox 2 105
C[C@H](CO)N1C[C@H](C)[C@H](CN(C)S(=O)(=O)c2ccccc2C#N)OCc2ccccc2-c2c(n(C)c3ccccc23)C1=O	T cruzi growth-1 108 (no result: IDH1 R132H inh) | T cruzi growth-2 inconclusive | T cruzi growth-3 inactive | 3T3 cytotox inactive | NIH3T3 tox 2 46
COC(=O)[C@H]1[C@H](CO)[C@H]2Cn3c(ccc(-c4ccccc4OC)c3=O)[C@H]2N1CC1CCCC1	T cruzi growth-1 active (no result: IDH1 R132H inh, Pf Dd2 growth) | T cruzi growth-2 inactive | T cruzi growth-3 inactive | 3T3 cytotox inactive | NIH3T3 tox 2 28
COc1ccc(S(=O)(=O)N(C)C[C@@H]2OCCCC[C@@H](C)Oc3ccc(NS(=O)(=O)c4ccc(Cl)cc4)cc3C(=O)N([C@H](C)CO)C[C@H]2C)cc1	none (no result: T cruzi growth-1, GASC1 inh, IDH1 R132H inh)
COCc1nc2ccccc2n1CCOc1ccc(Cl)cc1Cl	none (no result: T cruzi growth-1, GASC1 inh, Pf Dd2 growth)
COc1ccc(NC(=O)CSC2CC(=O)N(c3ccccc3C)C2=O)cc1 (stereo not given)	none (no result: T cruzi growth-1, GASC1 inh, Pf Dd2 growth)
CCCC#Cc1ccc2c(c1)O[C@@H](CN(C)C(=O)CC1CC1)[C@@H](C)CN([C@@H](C)CO)S2(=O)=O	none
C[C@H](CO)N1C[C@H](C)[C@@H](CN(C)C(=O)Nc2ccccc2C(F)(F)F)OCc2ccccc2-c2c(n(C)c3ccccc23)C1=O	none (no result: T cruzi growth-1, GASC1 inh, IDH1 R132H inh)
C[C@@H]1CN([C@@H](C)CO)C(=O)c2cc(NS(=O)(=O)c3ccc(Cl)cc3)ccc2O[C@@H]1CN(C)Cc1ccc(C(=O)Nc2ccccc2N)cc1	T cruzi growth-1 105.6, Pf Dd2 growth inconclusive (no result: IDH1 R132H inh) | T cruzi growth-2 108.2 | T cruzi growth-3 inactive | 3T3 cytotox inactive | NIH3T3 tox 2 61.8
Cc1cccc(S(=O)(=O)NC(C(=O)O)C(C)C)c1 (stereo not given)	none (no result: T cruzi growth-1, GASC1 inh, Pf Dd2 growth)
O=C(CSc1nc(-c2ccc(F)cc2)cs1)Nc1ccc(N2CCOCC2)c(Cl)c1	none (no result: T cruzi growth-1, GASC1 inh, Pf Dd2 growth)
C[C@H](CO)N1C[C@H](C)[C@H](CN(C)Cc2ccc(C(=O)Nc3ccccc3N)cc2)Oc2ccc(NS(=O)(=O)c3cccs3)cc2C1=O	T cruzi growth-1 115, Pf Dd2 growth -85 (no result: IDH1 R132H inh) | T cruzi growth-2 104 | T cruzi growth-3 inactive | 3T3 cytotox inactive | NIH3T3 tox 2 49
C[C@H](CO)N1C[C@H](C)[C@H](CN(C)Cc2ccc(C(=O)Nc3ccccc3N)cc2)Oc2c(NS(=O)(=O)c3cccs3)cccc2C1=O	T cruzi growth-1 107 (no result: IDH1 R132H inh) | T cruzi growth-2 99 | T cruzi growth-3 inactive | 3T3 cytotox inactive | NIH3T3 tox 2 26
CN1c2ccc(Br)cc2[C@@H]2[C@@H](CCN2S(=O)(=O)c2cccc(F)c2)[C@@H]1CO	T cruzi growth-1 inconclusive (no result: IDH1 R132H inh) | T cruzi growth-2 inactive | T cruzi growth-3 inactive | 3T3 cytotox 48 | NIH3T3 tox 2 41
